Reference: ChEMBL document CHEMBL1122079, “Tryptophan analogues. 1. Synthesis and antihypertensive activity of positional isomers” (1982)

tested on: Felis catus; test: Change in blood pressure in normotensive anesthetized cat.; format: functional
Summary of the method: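 Normotensive cats of either sex (2-4 kg) anesthetized with α-chloralose (80 mg/kg iv). Trachea, femoral artery and jugular vein cannulated. Compound given iv at 10 mg/kg, with 1 mg/kg iv used in one case. Mean blood pressure recorded by pressure transducer before and 30 min after dosing, reported as decrease in mmHg.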

Going from `COc1ccc2[nH]cc(C(CNC(C)=O)C(=O)O)c2c1` (stereo not drawn) to `COc1ccc2[nH]cc(C(CN)C(=O)OC(C)C)c2c1.Cl` (stereo not drawn), the BP falls from -14 mmHg to -48 mmHg.

Compared with `NCC(CC(=O)O)c1c[nH]c2cc(Cl)ccc12` (stereo not drawn), `Cl.NCC(C(=O)O)c1c[nH]c2ccc(Br)cc12` (stereo not drawn) is lower in BP: 5 mmHg for the first, -15 mmHg for the second.

Going from `COC(=O)C(CN)c1c[nH]c2ccccc12.Cl` (stereo not drawn) to `COC(=O)C(CN(C)C)c1c[nH]c2ccccc12` (stereo not drawn), the BP rises from -53 mmHg to -35 mmHg.

First: COC(=O)C(CN)c1c(C)[nH]c2ccc(OC)cc12.Cl (stereo not drawn)
Second: COC(=O)C(N)Cc1c[nH]c2ccc(OC)cc12 (stereo not drawn)
The BP of the first is higher: 1 mmHg for the first, -12 mmHg for the second.

Compared with `N[C@@H](Cc1c[nH]c2ccccc12)C(=O)O` [TRYPTOPHAN], `NCC(c1nnn[nH]1)c1c[nH]c2ccccc12` (stereo not drawn) is higher in BP: -22 mmHg for the first, -5 mmHg for the second.

Going from `CCOC(=O)C(CNC(C)=O)c1cn(C(=O)OCC)c2ccccc12` (stereo not drawn) to `CCOC(=O)CC(c1nnn[nH]1)c1c[nH]c2ccccc12` (stereo not drawn), the BP rises from -49 mmHg to 2 mmHg.

Compared with `CCOC(=O)C(CN)c1c[nH]c2ccc(Br)cc12.Cl` (stereo not drawn), `CCOC(=O)NCC(c1nnn[nH]1)c1c[nH]c2ccc(OC)cc12` (stereo not drawn) is higher in BP: -18 mmHg for the first, 5 mmHg for the second.

tested on: Rattus norvegicus; test: Antihypertensive activity in renal hypertensive rats 6 hr after oral administration (10 mg/Kg); format: functional
Summary of the method: (§1)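 Renal hypertensive rats (5 or 10 per group), 10 mg/kg given orally. Systolic pressure measured indirectly by tail occluding cuff with pulse sensor, once before dosing as control and again at 1, 2, 4, 6 and 8 h. Values are changes in mean systolic pressure from control (mmHg). Significance of control vs posttreatment assessed by Wilcoxon's signed rank test (p < 0.05).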

First: COc1ccc2[nH]cc(C(CNC(C)=O)C(=O)O)c2c1 (stereo not drawn)
Second: COc1ccc2[nH]cc(C(CN)C(=O)OC(C)C)c2c1.Cl (stereo not drawn)
The BP of the first is lower: -28 mmHg for the first, 7 mmHg for the second.

Compared with `NCC(CC(=O)O)c1c[nH]c2cc(Cl)ccc12` (stereo not drawn), `Cl.NCC(C(=O)O)c1c[nH]c2ccc(Br)cc12` (stereo not drawn) is higher in BP: -9 mmHg for the first, 5 mmHg for the second.

First: COC(=O)C(CN)c1c[nH]c2ccccc12.Cl (stereo not drawn)
Second: COC(=O)C(CN(C)C)c1c[nH]c2ccccc12 (stereo not drawn)
The BP of the first is lower: -6 mmHg for the first, 11 mmHg for the second.

First: COC(=O)C(CN)c1c(C)[nH]c2ccc(OC)cc12.Cl (stereo not drawn)
Second: COC(=O)C(N)Cc1c[nH]c2ccc(OC)cc12 (stereo not drawn)
The BP of the first is lower: -8 mmHg for the first, 4 mmHg for the second.

Compared with `N[C@@H](Cc1c[nH]c2ccccc12)C(=O)O` [TRYPTOPHAN], `NCC(c1nnn[nH]1)c1c[nH]c2ccccc12` (stereo not drawn) is higher in BP: -4 mmHg for the first, 5 mmHg for the second.

`CCOC(=O)C(CNC(C)=O)c1cn(C(=O)OCC)c2ccccc12` (stereo not drawn) and `CCOC(=O)CC(c1nnn[nH]1)c1c[nH]c2ccccc12` (stereo not drawn) are the same in BP: -22 mmHg for the first, -22 mmHg for the second.

Compared with `CCOC(=O)C(CN)c1c[nH]c2ccc(Br)cc12.Cl` (stereo not drawn), `CCOC(=O)NCC(c1nnn[nH]1)c1c[nH]c2ccc(OC)cc12` (stereo not drawn) is higher in BP: -3 mmHg for the first, 2 mmHg for the second.

tested on: Rattus norvegicus; test: Antihypertensive activity in renal hypertensive rats 8 hr after oral administration (10 mg/Kg); format: functional; summary of the method: as §1

Going from `COc1ccc2[nH]cc(C(CNC(C)=O)C(=O)O)c2c1` (stereo not drawn) to `COc1ccc2[nH]cc(C(CN)C(=O)OC(C)C)c2c1.Cl` (stereo not drawn), the BP rises from -8 mmHg to 13 mmHg.

Compared with `NCC(CC(=O)O)c1c[nH]c2cc(Cl)ccc12` (stereo not drawn), `Cl.NCC(C(=O)O)c1c[nH]c2ccc(Br)cc12` (stereo not drawn) is higher in BP: -2 mmHg for the first, 0 mmHg for the second.

Compared with `COC(=O)C(CN)c1c[nH]c2ccccc12.Cl` (stereo not drawn), `COC(=O)C(CN(C)C)c1c[nH]c2ccccc12` (stereo not drawn) is higher in BP: -7 mmHg for the first, 1 mmHg for the second.

Going from `COC(=O)C(CN)c1c(C)[nH]c2ccc(OC)cc12.Cl` (stereo not drawn) to `COC(=O)C(N)Cc1c[nH]c2ccc(OC)cc12` (stereo not drawn), the BP rises from -3 mmHg to -1 mmHg.

Going from `N[C@@H](Cc1c[nH]c2ccccc12)C(=O)O` [TRYPTOPHAN] to `NCC(c1nnn[nH]1)c1c[nH]c2ccccc12` (stereo not drawn), the BP rises from 0 mmHg to 2 mmHg.

First: CCOC(=O)C(CNC(C)=O)c1cn(C(=O)OCC)c2ccccc12 (stereo not drawn)
Second: CCOC(=O)CC(c1nnn[nH]1)c1c[nH]c2ccccc12 (stereo not drawn)
The BP of the first is lower: -18 mmHg for the first, -7 mmHg for the second.

First: CCOC(=O)C(CN)c1c[nH]c2ccc(Br)cc12.Cl (stereo not drawn)
Second: CCOC(=O)NCC(c1nnn[nH]1)c1c[nH]c2ccc(OC)cc12 (stereo not drawn)
The BP of the first is higher: 1 mmHg for the first, 0 mmHg for the second.

tested on: Rattus norvegicus; test: Antihypertensive activity in renal hypertensive rats 1 hr after oral administration (10 mg/Kg); format: functional; summary of the method: as §1

First: COc1ccc2[nH]cc(C(CNC(C)=O)C(=O)O)c2c1 (stereo not drawn)
Second: COc1ccc2[nH]cc(C(CN)C(=O)OC(C)C)c2c1.Cl (stereo not drawn)
The BP of the first is lower: -16 mmHg for the first, 7 mmHg for the second.

Going from `NCC(CC(=O)O)c1c[nH]c2cc(Cl)ccc12` (stereo not drawn) to `Cl.NCC(C(=O)O)c1c[nH]c2ccc(Br)cc12` (stereo not drawn), the BP falls from 2 mmHg to -12 mmHg.

Compared with `COC(=O)C(CN)c1c[nH]c2ccccc12.Cl` (stereo not drawn), `COC(=O)C(CN(C)C)c1c[nH]c2ccccc12` (stereo not drawn) is higher in BP: -7 mmHg for the first, -2 mmHg for the second.

Compared with `COC(=O)C(CN)c1c(C)[nH]c2ccc(OC)cc12.Cl` (stereo not drawn), `COC(=O)C(N)Cc1c[nH]c2ccc(OC)cc12` (stereo not drawn) is lower in BP: 2 mmHg for the first, -7 mmHg for the second.

First: N[C@@H](Cc1c[nH]c2ccccc12)C(=O)O [TRYPTOPHAN]
Second: NCC(c1nnn[nH]1)c1c[nH]c2ccccc12 (stereo not drawn)
The BP of the first is lower: -12 mmHg for the first, 8 mmHg for the second.

First: CCOC(=O)C(CNC(C)=O)c1cn(C(=O)OCC)c2ccccc12 (stereo not drawn)
Second: CCOC(=O)CC(c1nnn[nH]1)c1c[nH]c2ccccc12 (stereo not drawn)
The BP of the first is higher: -3 mmHg for the first, -4 mmHg for the second.

Compared with `CCOC(=O)C(CN)c1c[nH]c2ccc(Br)cc12.Cl` (stereo not drawn), `CCOC(=O)NCC(c1nnn[nH]1)c1c[nH]c2ccc(OC)cc12` (stereo not drawn) is higher in BP: -3 mmHg for the first, -2 mmHg for the second.

tested on: Rattus norvegicus; test: Antihypertensive activity in renal hypertensive rats 2 hr after oral administration (10 mg/Kg); format: functional; summary of the method: as §1

First: COc1ccc2[nH]cc(C(CNC(C)=O)C(=O)O)c2c1 (stereo not drawn)
Second: COc1ccc2[nH]cc(C(CN)C(=O)OC(C)C)c2c1.Cl (stereo not drawn)
The BP of the first is lower: -18 mmHg for the first, -1 mmHg for the second.

Going from `NCC(CC(=O)O)c1c[nH]c2cc(Cl)ccc12` (stereo not drawn) to `Cl.NCC(C(=O)O)c1c[nH]c2ccc(Br)cc12` (stereo not drawn), the BP falls from 5 mmHg to -5 mmHg.

Compared with `COC(=O)C(CN)c1c[nH]c2ccccc12.Cl` (stereo not drawn), `COC(=O)C(CN(C)C)c1c[nH]c2ccccc12` (stereo not drawn) is higher in BP: -9 mmHg for the first, 0 mmHg for the second.

Going from `COC(=O)C(CN)c1c(C)[nH]c2ccc(OC)cc12.Cl` (stereo not drawn) to `COC(=O)C(N)Cc1c[nH]c2ccc(OC)cc12` (stereo not drawn), the BP rises from -2 mmHg to 4 mmHg.

First: N[C@@H](Cc1c[nH]c2ccccc12)C(=O)O [TRYPTOPHAN]
Second: NCC(c1nnn[nH]1)c1c[nH]c2ccccc12 (stereo not drawn)
The BP of the first is lower: -9 mmHg for the first, 1 mmHg for the second.

First: CCOC(=O)C(CNC(C)=O)c1cn(C(=O)OCC)c2ccccc12 (stereo not drawn)
Second: CCOC(=O)CC(c1nnn[nH]1)c1c[nH]c2ccccc12 (stereo not drawn)
The BP of the first is higher: -3 mmHg for the first, -22 mmHg for the second.

First: CCOC(=O)C(CN)c1c[nH]c2ccc(Br)cc12.Cl (stereo not drawn)
Second: CCOC(=O)NCC(c1nnn[nH]1)c1c[nH]c2ccc(OC)cc12 (stereo not drawn)
The BP of the first is lower: -7 mmHg for the first, 2 mmHg for the second.

tested on: Rattus norvegicus; test: Antihypertensive activity in renal hypertensive rats 4 hr after oral administration (10 mg/Kg); format: functional; summary of the method: as §1

Going from `COc1ccc2[nH]cc(C(CNC(C)=O)C(=O)O)c2c1` (stereo not drawn) to `COc1ccc2[nH]cc(C(CN)C(=O)OC(C)C)c2c1.Cl` (stereo not drawn), the BP rises from -24 mmHg to 13 mmHg.

Compared with `NCC(CC(=O)O)c1c[nH]c2cc(Cl)ccc12` (stereo not drawn), `Cl.NCC(C(=O)O)c1c[nH]c2ccc(Br)cc12` (stereo not drawn) is higher in BP: -9 mmHg for the first, 0 mmHg for the second.

First: COC(=O)C(CN)c1c[nH]c2ccccc12.Cl (stereo not drawn)
Second: COC(=O)C(CN(C)C)c1c[nH]c2ccccc12 (stereo not drawn)
The BP of the first is lower: -9 mmHg for the first, 2 mmHg for the second.

`COC(=O)C(CN)c1c(C)[nH]c2ccc(OC)cc12.Cl` (stereo not drawn) and `COC(=O)C(N)Cc1c[nH]c2ccc(OC)cc12` (stereo not drawn) are the same in BP: -8 mmHg for the first, -8 mmHg for the second.

Compared with `N[C@@H](Cc1c[nH]c2ccccc12)C(=O)O` [TRYPTOPHAN], `NCC(c1nnn[nH]1)c1c[nH]c2ccccc12` (stereo not drawn) is higher in BP: -15 mmHg for the first, 8 mmHg for the second.

Compared with `CCOC(=O)C(CNC(C)=O)c1cn(C(=O)OCC)c2ccccc12` (stereo not drawn), `CCOC(=O)CC(c1nnn[nH]1)c1c[nH]c2ccccc12` (stereo not drawn) is lower in BP: -18 mmHg for the first, -27 mmHg for the second.

Going from `CCOC(=O)C(CN)c1c[nH]c2ccc(Br)cc12.Cl` (stereo not drawn) to `CCOC(=O)NCC(c1nnn[nH]1)c1c[nH]c2ccc(OC)cc12` (stereo not drawn), the BP rises from -2 mmHg to 0 mmHg.

tested on: Felis catus; test: Control blood pressure in normotensive anesthetized cat at dose 10 mg/Kg iv

Compared with `COc1ccc2[nH]cc(C(CNC(C)=O)C(=O)O)c2c1` (stereo not drawn), `COc1ccc2[nH]cc(C(CN)C(=O)OC(C)C)c2c1.Cl` (stereo not drawn) is higher in “control BP” value: 154 mmHg for the first, 181 mmHg for the second.

First: NCC(CC(=O)O)c1c[nH]c2cc(Cl)ccc12 (stereo not drawn)
Second: Cl.NCC(C(=O)O)c1c[nH]c2ccc(Br)cc12 (stereo not drawn)
The “control BP” value of the first is higher: 160 mmHg for the first, 115 mmHg for the second.

Going from `COC(=O)C(CN)c1c[nH]c2ccccc12.Cl` (stereo not drawn) to `COC(=O)C(CN(C)C)c1c[nH]c2ccccc12` (stereo not drawn), the “control BP” value falls from 156 mmHg to 145 mmHg.

First: COC(=O)C(CN)c1c(C)[nH]c2ccc(OC)cc12.Cl (stereo not drawn)
Second: COC(=O)C(N)Cc1c[nH]c2ccc(OC)cc12 (stereo not drawn)
The “control BP” value of the first is higher: 164 mmHg for the first, 136 mmHg for the second.

Compared with `N[C@@H](Cc1c[nH]c2ccccc12)C(=O)O` [TRYPTOPHAN], `NCC(c1nnn[nH]1)c1c[nH]c2ccccc12` (stereo not drawn) is lower in “control BP” value: 165 mmHg for the first, 155 mmHg for the second.

Going from `CCOC(=O)C(CNC(C)=O)c1cn(C(=O)OCC)c2ccccc12` (stereo not drawn) to `CCOC(=O)CC(c1nnn[nH]1)c1c[nH]c2ccccc12` (stereo not drawn), the “control BP” value rises from 135 mmHg to 168 mmHg.

Going from `CCOC(=O)C(CN)c1c[nH]c2ccc(Br)cc12.Cl` (stereo not drawn) to `CCOC(=O)NCC(c1nnn[nH]1)c1c[nH]c2ccc(OC)cc12` (stereo not drawn), the “control BP” value rises from 143 mmHg to 160 mmHg.
